This is an account of results in ChEMBL document CHEMBL2057165, “Synthesis and antiviral properties of novel 7-heterocyclic substituted 7-deaza-adenine nucleoside inhibitors of Hepatitis C NS5B polymerase” (Bioorg Med Chem, 2012).

The nature of data set [1]: Inhibition of Hepatitis C virus NS5B polymerase. Also on record: species or system Hepacivirus hominis. Put shortly: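 Nucleoside triphosphates tested in an NS5B polymerization assay on a heteromeric RNA template; IC50 given as mean of ≥3 experiments, SD within 20%.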
Data set [2] is described as follows: Inhibition of human DNA polymerase alpha.
Data set [3] is described as follows: Inhibition of human DNA polymerase beta.
Data set [4] can be described thus: Inhibition of human DNA polymerase gamma.
For another data set, the system named is Hepatitis C virus. Kind of data set: Antiviral activity against Hepatitis C virus genotype 1b infected in human HBI10A cells assessed as inhibition of viral replication in presence of 10% FBS. Type of data set: functional, organism-based, Hepacivirus hominis. The method, boiled down: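 HBI10A hepatoma cells stably carrying a genotype 1b subgenomic bicistronic HCV replicon; EC50 measured in the presence of 10% fetal bovine serum; mean of ≥3 experiments, SD within 20%.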

Data set [5] is described as follows: Prodrug activation in hamsters liver assessed as NTP formation at 10 mg/kg. Type of data set: organism-based. Also noted: dose 10 mg/kg. Conditions: cricetinae, in vivo; call rule not given here. The method, boiled down:
(§1)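 Prodrug dosed at 10 mg/Kg in hamster; liver analysed for NTP and NMP species.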

A short description of data set [6]: Prodrug activation in hamsters liver assessed as NMP formation at 10 mg/kg. Type of data set: organism-based. Also on record: dose 10 mg/kg. The conditions noted are these: cricetinae, in vivo. Put shortly:
as §1

A short description of data set [7]: Oral bioavailability in Wistar Han rat at 1 mg/kg. Type of data set: ADME, organism-based. The conditions noted are these: in vivo. The method, boiled down: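 Pharmacokinetics in Wistar Han rats after 1 mg/Kg given intravenously and orally; parent nucleoside followed in plasma to derive clearance, volume of distribution and oral bioavailability (F).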
In data set [8] the test system is Liver. Kind of data set: Drug uptake in Wistar Han rat liver assessed as nucleotide triphosphate level per gram of tissue at 20 mg/kg, iv measured after 3 hrs. Type of data set: ADME, organism-based. The conditions noted are these: in vivo. Also noted: dose 20 mg/kg, route intravenous. Put shortly: (§2)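 Wistar Han rats given 20 mg/Kg intravenously; NTP in liver measured up to 12 h after dosing, at 3, 6 and 12 h (nmol/g); parent nucleoside measured in plasma, and liver NTP/plasma nucleoside ratio computed at each timepoint.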

The subject of data set [9] is Liver. The data set can be described thus: Drug uptake in Wistar Han rat liver assessed as nucleotide triphosphate level per gram of tissue at 20 mg/kg, iv measured after 6 hrs. Type of data set: ADME, organism-based. Also on record: dose 20 mg/kg, route intravenous. The conditions noted are these: in vivo. The method, boiled down:
as §2

Data set [10] deals with Liver. The data set can be described thus: Drug uptake in Wistar Han rat liver assessed as nucleotide triphosphate level per gram of tissue at 20 mg/kg, iv measured after 12 hrs. Type of data set: ADME, organism-based. Also on record: dose 20 mg/kg, route intravenous. Conditions: in vivo. Put shortly:
as §2

The test system of a further data set is Nucleic Acid. Kind of data set: Ratio of drug level in nucleotide triphosphate level in liver to parent compound level in plasma in Wistar Han rat at 20 mg/kg, iv measured after 3 to 12 hrs. Type of data set: ADME, organism-based. Also noted: dose 20 mg/kg, route intravenous. The conditions noted are these: in vivo. Put shortly:
as §2

Data set [11] deals with Liver. Kind of data set: Drug uptake in Wistar Han rat liver assessed as nucleotide triphosphate level per gram of tissue at 20 mg/kg, po measured after 12 hrs. Type of data set: ADME, organism-based. Also on record: dose 20 mg/kg, route oral. The conditions noted are these: in vivo. Put shortly:
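Wistar Han rats dosed orally at 20 mg/Kg; NTP in liver measured 12 h after dosing, in nmol/g.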

On to `C[C@@]1(F)[C@H](O)[C@@H](COP(=O)(O)OP(=O)(O)OP(=O)(O)O)O[C@H]1n1cc(-c2ccn[nH]2)c2c(N)ncnc21`, for which the IC50 (in general, the concentration at which inhibition is half-maximal) was 0.07 µM in [1], above 10 µM in data set [2], above 10 µM in [3] and above 10 µM in [4].

Regarding `C[C@@]1(F)[C@H](O)[C@@H](CO)O[C@H]1n1cc(-c2ccn[nH]2)c2c(N)ncnc21`, the EC50 (commonly the concentration at which the effect is half-maximal) with Hepatitis C virus came out at 35 µM. Same read-out and setting: under `Cc1noc(-c2cn([C@@H]3O[C@H](CO)[C@@H](O)[C@@]3(C)O)c3ncnc(N)c23)n1` stands 42 µM. `C[C@@]1(O)[C@H](O)[C@@H](COP(=O)(O)OP(=O)(O)OP(=O)(O)O)O[C@H]1n1ccc2c(N)ncnc21` gave an IC50 in data set [1] of 0.1 µM. `CCOC(=O)[C@@H](C)NP(=O)(OC[C@H]1O[C@@H](n2cc(-c3ccn[nH]3)c3c(N)ncnc32)[C@](C)(F)[C@@H]1O)Oc1ccccc1` (stereo partly drawn): in the data set on Hepatitis C virus, the EC50 was above 50 µM. In addition, the Drug metabolism entry is recorded as “Not Active” in data set [5] and “Active” in [6].

In data set [1], `C[C@@]1(F)[C@H](O)[C@@H](COP(=O)(O)OP(=O)(O)OP(=O)(O)O)O[C@H]1n1cc(-c2ncon2)c2c(N)ncnc21` had an IC50 of 0.4 µM. Regarding `C[C@@]1(O)[C@H](O)[C@@H](COP(=O)(O)OP(=O)(O)OP(=O)(O)O)O[C@H]1n1cc(-c2nnco2)c2c(N)ncnc21`, the IC50 in data set [1] was above 95 µM. Consider `C[C@@]1(O)[C@H](O)[C@@H](COP(=O)(O)OP(=O)(O)OP(=O)(O)O)O[C@H]1n1cc(-c2cc[nH]n2)c2c(N)ncnc21`, for which the IC50 in data set [1] was 0.1 µM; in data set [2], above 10 µM; in [3] it was above 10 µM; in [4], above 10 µM. Regarding `C[C@@]1(O)[C@H](O)[C@@H](CO)O[C@H]1n1cc(-c2ncco2)c2c(N)ncnc21`, the EC50 in the data set with Hepatitis C virus is 7.8 µM. Same read-out and setting: the value for `Cn1cc(-c2cn([C@@H]3O[C@H](CO)[C@@H](O)[C@@]3(C)O)c3ncnc(N)c23)nn1` was 42 µM. For `C[C@@]1(O)[C@H](O)[C@@H](COP(=O)(O)OP(=O)(O)OP(=O)(O)O)O[C@H]1n1cc(-c2ncon2)c2c(N)ncnc21`, the IC50 in data set [1] is 0.5 µM; in data set [2] it was above 10 µM; in [3] it was above 10 µM; in [4], above 10 µM.

For `C[C@@]1(F)[C@H](O)[C@@H](CO)O[C@H]1n1cc(-c2ncon2)c2c(N)ncnc21`, the EC50 in the data set with Hepatitis C virus is 41 µM.

Take `C[C@@]1(F)[C@H](O)[C@@H](COP(=O)(O)OP(=O)(O)OP(=O)(O)O)O[C@H]1n1cc(-c2ncco2)c2c(N)ncnc21`: inhibition in data set [1] was half-maximal at 0.3 µM (IC50). In other words, the sub-micromolar range.

With `C[C@@]1(O)[C@H](O)[C@@H](CO)O[C@H]1n1cc(-c2nnco2)c2c(N)ncnc21`, in the data set on Hepatitis C virus, the EC50 was determined as 46 µM.

`C[C@@]1(O)[C@H](O)[C@@H](COP(=O)(O)OP(=O)(O)OP(=O)(O)O)O[C@H]1n1cc(-c2ncco2)c2c(N)ncnc21` yielded a half-maximal inhibitory concentration (IC50) in data set [1] of 0.5 µM. The same measure, in the same setting: the value for `C[C@@]1(O)[C@H](O)[C@@H](COP(=O)(O)OP(=O)(O)OP(=O)(O)O)O[C@H]1n1cc(-c2ncccn2)c2c(N)ncnc21` was 12 µM. `C[C@@]1(O)[C@H](O)[C@@H](CO)O[C@H]1n1cc(-c2cc[nH]n2)c2c(N)ncnc21`: in the data set with Hepatitis C virus, the EC50 is above 100 µM. The same measure, in the same setting: the value for `C[C@@]1(F)[C@H](O)[C@@H](CO)O[C@H]1n1cc(-c2ncco2)c2c(N)ncnc21` was 37 µM; that for `CCOC(=O)[C@@H](C)NP(=O)(OC[C@H]1O[C@@H](n2cc(-c3ccn[nH]3)c3c(N)ncnc32)[C@](C)(O)[C@@H]1O)Oc1ccccc1` (stereo partly drawn) was 1.8 µM.

For the molecule `C[C@@]1(O)[C@H](O)[C@@H](CO)O[C@H]1n1cc(-c2cn[nH]c2)c2c(N)ncnc21`, the EC50 with Hepatitis C virus came to 30 µM.

As to `C[C@@]1(O)[C@H](O)[C@@H](CO)O[C@H]1n1cc(-c2ncccn2)c2c(N)ncnc21`, in the data set on Hepatitis C virus, the EC50 is above 100 µM.

Molecule `Cn1cc(-c2cn([C@@H]3O[C@H](COP(=O)(O)OP(=O)(O)OP(=O)(O)O)[C@@H](O)[C@@]3(C)O)c3ncnc(N)c23)nn1` yielded an IC50 in [1] of 8.4 µM. For `C[C@@]1(O)[C@H](O)[C@@H](CO)O[C@H]1n1ccc2c(N)ncnc21` [BETA-2'-C-METHYL-7-DEAZA-ADENOSINE], the EC50 in the data set on Hepatitis C virus came to 0.3 µM.

With `C[C@@]1(O)[C@H](O)[C@@H](CO)O[C@H]1n1cc(-c2ncon2)c2c(N)ncnc21`, the EC50 in the data set on Hepatitis C virus was 1.9 µM. Further, the bioavailability – broadly, the share of a dose that reaches the circulation, judged against a reference dose that is usually intravenous – in [7] was 14.7%. The Drug uptake with Liver [8] amounted to 11.9 nmol/g; in the data set on Liver [9], 3.9 nmol/g; in the data set on Liver [10], 0.5 nmol/g; in the data set with Liver [11], 0.4 nmol/g. Also, the Ratio in the data set on Nucleic Acid was 20.

For `Cc1noc(-c2cn([C@@H]3O[C@H](COP(=O)(O)OP(=O)(O)OP(=O)(O)O)[C@@H](O)[C@@]3(C)O)c3ncnc(N)c23)n1`, the IC50 in data set [1] is 8.4 µM. In other words, the single-digit micromolar range. The same measure, in the same setting: under `C[C@@]1(O)[C@H](O)[C@@H](COP(=O)(O)OP(=O)(O)OP(=O)(O)O)O[C@H]1n1cc(-c2cn[nH]c2)c2c(N)ncnc21` stands 8.4 µM.
